Measurements: paper PMC2947205 (Science (New York, N.Y.), 2009)
Read-outs that look alike come from different tables or passages of the source.

What was measured:
sigma-1 receptor [1] = biological target: T1, sigma-1 receptor (Homo sapiens, UniProt Q99720); conditions: read-out: sigma-1 Kd; cited from earlier work
sigma-2 receptor [2] = biological target: T2, sigma-2 receptor (Homo sapiens, UniProt Q5BJF2); conditions: read-out: sigma-2 Kd; cited from earlier work
sigma-1 receptor [3] = biological target: T3, sigma-1 receptor (Rattus norvegicus, UniProt Q9R0C9); assay: Protection of [125I]-IACoc photolabeling in rat liver membranes; assay type: binding; conditions: for protection against sigma-1 receptor [125I]-IACoc photolabeling (in words): even at these high concentrations (50 and 100 μM); for protection of [125I]-IACoc photolabeling of the 26-kD sigma-1 receptor: 1 nM [125I]-IACoc
WT mice = assay: Open-field assay, WT mice; assay type: in vivo, mouse
sigma-1 receptor KO mice = assay: Open-field assay, sigma-1 receptor KO mice; assay type: in vivo, mouse; conditions: 3 mg/kg, ip, n = 6
sigma-2 receptor [4] = biological target: T4, sigma-2 receptor (Rattus norvegicus, UniProt Q5U3Y7); assay: Protection of [125I]IAF photolabeling of sigma-2 receptor in rat liver membranes; assay type: binding; conditions: for protection of [125I]IAF sigma-2 receptor photolabeling: 1 nM [125I]IAF
T4 sequence (Q5U3Y7 1-176): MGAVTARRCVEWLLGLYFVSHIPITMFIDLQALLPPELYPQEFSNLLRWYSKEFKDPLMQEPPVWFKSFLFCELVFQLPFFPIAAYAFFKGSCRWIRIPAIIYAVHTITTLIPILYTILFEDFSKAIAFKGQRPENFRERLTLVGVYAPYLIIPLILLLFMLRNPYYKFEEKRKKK

[5] = test system: human cardiac Na+ channel hNav1.5; assay: Patch-clamp INa in COS-7 cells transiently transfected with hNav1.5; assay type: cell-based; conditions: 100 μM, n = 3
Method in brief: (§1)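 Whole-cell INa was recorded in hNav1.5-expressing cells (HEK293; COS-7 transiently transfected). Currents were evoked by steps from −80 to −10 mV before, during and after washout of 100 μM test compound. Inhibition was derived from peak INa, reported as mean ± SEM of n = 3 cells.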

[6] = test system: WT neonatal cardiac myocytes; assay: Patch-clamp INa in WT neonatal cardiac myocytes; assay type: cell-based; conditions: Mus musculus, read-out: inhibition of INa
Method in brief: (§2)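 Neonatal cardiac myocytes came from wild-type and sigma-1 receptor knock-out mice. INa was evoked by steps from −80 to −10 mV and recorded in the absence of, during and after washout of 100 μM test compound.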

sigma-1 receptor [7] = biological target: T3, sigma-1 receptor; assay: Protection of [125I]IAF photolabeling of sigma-1 receptor in rat liver membranes; assay type: binding; conditions: for protection of [125I]IAF photolabeling of the sigma-1 receptor: 1 nM [125I]IAF
[8] = test system: human cardiac Na+ channel hNav1.5; assay: Patch-clamp INa in HEK293 cells stably expressing hNav1.5; assay type: cell-based; conditions: 100 μM, steps from −80 to −10 mV, n = 3
Method in brief: as §1

KO myocytes = assay: Patch-clamp INa in sigma-1 receptor KO neonatal cardiac myocytes; assay type: cell-based, mouse; conditions: 100 μM, n = 7
Method in brief: as §2

sigma-2 receptor [9] = biological target: T2, sigma-2 receptor; assay: Sigma-2 receptor binding
sigma-1 receptor [10] = biological target: T1, sigma-1 receptor; assay: Competition binding against

T3 sequence (Q9R0C9 whole entry): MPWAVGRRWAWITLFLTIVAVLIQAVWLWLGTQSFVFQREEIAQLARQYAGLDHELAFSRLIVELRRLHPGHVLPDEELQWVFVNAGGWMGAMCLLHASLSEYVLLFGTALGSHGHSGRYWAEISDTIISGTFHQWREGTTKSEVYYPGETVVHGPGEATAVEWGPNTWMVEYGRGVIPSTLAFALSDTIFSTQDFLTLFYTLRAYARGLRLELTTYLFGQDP
T1 sequence (Q99720 whole entry, species assumed): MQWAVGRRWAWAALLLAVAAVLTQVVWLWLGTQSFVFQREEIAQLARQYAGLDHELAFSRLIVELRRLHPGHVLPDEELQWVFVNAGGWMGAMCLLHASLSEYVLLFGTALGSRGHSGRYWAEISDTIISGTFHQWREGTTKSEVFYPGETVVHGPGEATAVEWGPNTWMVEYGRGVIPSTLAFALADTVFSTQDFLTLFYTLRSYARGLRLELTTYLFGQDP
T2 sequence (Q5BJF2 whole entry, species assumed): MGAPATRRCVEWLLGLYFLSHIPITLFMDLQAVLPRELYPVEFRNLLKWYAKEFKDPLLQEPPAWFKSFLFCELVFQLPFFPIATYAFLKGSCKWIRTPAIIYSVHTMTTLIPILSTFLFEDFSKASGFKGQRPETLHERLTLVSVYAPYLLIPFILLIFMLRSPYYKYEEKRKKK

Structure (SMILES): CC1CN(CCCc2ccc(N=[N+]=[N-])c(I)c2)CC(C)O1 (stereo not shown) [[^125I]IAF, 1-N-(2′,6′-dimethyl-morpholino)-3-(4-azido-3-[^125I]iodo-phenyl) propane]
- Kd (sigma-1 receptor [1]): 0.194 µM
- Kd (sigma-2 receptor [2]): 2.78 µM

Structure (SMILES): COC(=O)C1C(OC(=O)c2ccc(N=[N+]=[N-])c(I)c2)CC2CCC1N2C (stereo not shown) [[^125I]-IACoc, 3-[^125I]iodo-4-azidococaine]
- Kd (sigma-1 receptor [1]): 0.000126 µM

Structure (SMILES): CNCCc1c[nH]c2ccccc12 [N-methyltryptamine]
- protection against sigma-1 receptor [125I]-IACoc photolabeling (in words) (sigma-1 receptor [3]): protected minimally

Structure (SMILES): CN[C@@H](C)Cc1ccccc1 [methamphetamine, reference compound]
- hypermobility in open-field assay (in words) (WT mice; 3 mg/kg, ip, n = 6): induced hypermobility
- hypermobility in open-field assay (in words) (sigma-1 receptor KO mice): induced hypermobility

Structure (SMILES): O=C(CCCN1CCC(O)(c2ccc(Cl)cc2)CC1)c1ccc(F)cc1 [haloperidol, reference compound]
- protection of sigma-2 receptor photolabeling (in words) (sigma-2 receptor [4]; 10 μM, [125I]IAF): protected

Structure (SMILES): CN(C)CCc1c[nH]c2ccccc12 [DMT, N,N-dimethyltryptamine]
- distance traveled in open-field assay (hypermobility) (WT mice; 2 mg/kg ip, 2 hours after pargyline (75 mg/kg, ip), n = 12): 7025 ± 524.1 cm
- inhibition of INa [5]: 22 ± 4%
- inhibition at 100 µM [6]: 29 ± 3%
- protection of [125I]IAF photolabeling of the sigma-1 receptor (sigma-1 receptor [7]; 10 μM): 31%
- protection of [125I]IAF photolabeling of the sigma-1 receptor (sigma-1 receptor [7]; 50 μM): 43%
- protection of [125I]IAF photolabeling of the sigma-1 receptor (sigma-1 receptor [7]; 100 μM): 69%
- inhibition of INa [8]: 62 ± 3%
- protection of [125I]-IACoc photolabeling of the 26-kD sigma-1 receptor (sigma-1 receptor [3]; 50 μM): 61%
- protection of [125I]-IACoc photolabeling of the 26-kD sigma-1 receptor (sigma-1 receptor [3]; 100 μM): ~100%
- reduction of INa (KO myocytes): 7 ± 2%

Structure (SMILES): CC(C)=CCN1CC[C@]2(C)c3cc(O)ccc3C[C@H]1[C@H]2C [(+)-pentazocine, reference compound]
- protection of sigma-1 receptor photolabeling (in words) (sigma-1 receptor [7]; 10 μM, [125I]-IACoc or [125I]IAF): protected

Structure (SMILES): NCCc1c[nH]c2ccccc12 [tryptamine]
- Kd (sigma-2 receptor [9]): 4.91 µM
- Kd (sigma-1 receptor [10]): 431 µM
- protection of [125I]IAF sigma-2 receptor photolabeling (sigma-2 receptor [4]; 10 μM): 47%
- protection of [125I]IAF sigma-2 receptor photolabeling (sigma-2 receptor [4]; 50 μM): 78%
- protection of [125I]IAF sigma-2 receptor photolabeling (sigma-2 receptor [4]; 100 μM): 79%
- protection against sigma-1 receptor [125I]-IACoc photolabeling (in words) (sigma-1 receptor [3]): protected minimally

Structure (SMILES): NCCc1ccccc1 [phenethylamine]
- Kd (sigma-2 receptor [9]): 7.31 µM
- Kd (sigma-1 receptor [10]): 97.4 µM

Structure (SMILES): NCCc1ccc(O)cc1 [tyramine]
- Kd (sigma-1 receptor [10]): > 30000 µM

Structure (SMILES): CNCCc1ccc(O)cc1 [N-methyltyramine]
- Kd (sigma-2 receptor [9]; read-out: sigma-2 receptor Kd): 6.61 µM
